According to publication PMC5953009 (Chemical Science, 2015):
≈ marks a conversion by molar mass, not a printed value. Where two headings read alike, the source gives them in different places. Marks after values point to notes of the source that are not given here.

Columns and labels:
LecB = LecB (Pseudomonas aeruginosa, UniProt Q9HYN5); test: Isothermal titration calorimetry; type: binding
LecA = molecular target: T1, LecA (Pseudomonas aeruginosa, UniProt Q05097); test: Isothermal titration calorimetry; type: binding
T1 sequence (Q05097 1-122): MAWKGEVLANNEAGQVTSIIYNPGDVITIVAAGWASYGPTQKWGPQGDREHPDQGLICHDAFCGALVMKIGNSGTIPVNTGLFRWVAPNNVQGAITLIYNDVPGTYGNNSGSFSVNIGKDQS

[1] = system: Pseudomonas aeruginosa strain PAO1 biofilms; test: Dispersal of already established biofilms; type: cell-based; settings: 24 h
How it was run: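 PAO1 inoculum (LB overnight, washed, OD600 1) grown as biofilm 24 h at 37 °C, static, without compound, in 0.25% nutrient broth. Wells washed twice, then 0.25% broth with sterile-filtered test compound added (50 μM or stated concentration). After a further 24 h at 37 °C static, wells washed twice and stained 2.5–3 h with 0.5 mM WST-8/20 μM phenazine ethosulfate. A450 read; value is concentration giving complete dispersal.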

[2] = system: Pseudomonas aeruginosa strain PAO1; test: Bacterial cell viability in the supernatant of the biofilm inhibition assay; type: cell-based; settings: CFU counts in the biofilm supernatant and growth test in full medium
[3] = system: Pseudomonas aeruginosa strain PAO1 biofilms; test: Biofilm inhibition; type: cell-based; settings: 24 h growth, WST-8; compound alone
How it was run: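 PAO1 grown overnight in LB at 37 °C with 180 rpm shaking, washed in 0.25% (w/v) nutrient broth and normalised to OD600 1. Inoculated into 0.25% nutrient broth no. 2 containing sterile-filtered test compound at varied concentrations. Incubated 24–25 h at 37 °C, static, humid. Wells washed twice with water, stained 2.5–3 h at 37 °C with 0.5 mM WST-8 plus 20 μM phenazine ethosulfate in 0.25% broth. Supernatant A450 read.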

[4] = system: Pseudomonas aeruginosa PAO1; settings: cited from earlier work
[5] = system: Pseudomonas aeruginosa PAO1; test: Broth microdilution method; type: cell-based; settings: standard 2-fold dilution assay, full LB medium
How it was run: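 Broth microdilution: 64 μM compound stocks in LB, sterile-filtered, diluted serially 1/2 in LB. PAO1 grown overnight in LB (37 °C, 180 rpm), diluted to OD600 0.022; 4 μL added to 150 μL sample (~5 × 10^5 CFU). Sterility, growth and polymyxin B (from 64 μg mL−1) controls. Incubated ~18 h at 37 °C, static. MTT (1 mg mL−1) added, 10 min RT. MIC = lowest concentration without visible growth by eye.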

[6] = ITC, 20 mM Tris, 100 mM NaCl, 100 μM CaCl2, pH 7.5, 25 °C
[7] = ITC, 20 mM Tris, 100 mM NaCl, 100 μM CaCl2, pH 7.5, 25 °C, average of two runs

LecB, sequence (Q9HYN5 2-115 limits assumed): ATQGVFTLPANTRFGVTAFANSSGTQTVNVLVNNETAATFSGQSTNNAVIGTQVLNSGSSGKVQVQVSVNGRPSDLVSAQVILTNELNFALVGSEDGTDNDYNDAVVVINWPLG

**Q.** Which results are given for `CC(=O)N[C@H]1C(O)O[C@H](CO)[C@@H](O[C@@H]2O[C@@H](C)[C@@H](O)[C@@H](O)[C@@H]2O)[C@@H]1O[C@@H]1O[C@H](CO)[C@H](O)[C@H](O)[C@H]1O` (stereo partly shown) [Le^a, Lewis^a trisaccharide]?
**A.** Kd (LecB; [6]): 213 ± 2 nM; ΔG (LecB; [6]): –9.10 ± 0.02 kcal mol^–1; ΔH (LecB; [6]): –8.35 ± 0.02 kcal mol^–1; –TΔS (LecB; [6]): –0.74 ± 0.002 kcal mol^–1; n (stoichiometry of the binding) (LecB; [7]): 1.08 ± 0.01; r.p./nsugar (relative potency per fucoside) (LecB; KD(FucOCH3)/KD(ligand)/nFuc): 2

**Q.** What does the source list for `O=[N+]([O-])c1ccc(O[C@@H]2O[C@H](CO)[C@H](O)[C@H](O)[C@H]2O)cc1` [NPG, 4-nitrophenyl-β-D-galactopyranoside]?
**A.** ΔH (LecA; [6]): –10.6 ± 0.45 kcal mol^–1; –TΔS (LecA; [6]): 4.0 kcal mol^–1; n (stoichiometry of the binding) (LecA; [7]): 0.91 ± 0.03; r.p./nGal (relative potency per galactoside) (LecA; KD(GalAG0 or GalBG0)/KD(ligand)/nGal): 0.2

**Q.** With `NC[C@H]1O[C@H](O[C@H]2[C@H](O)[C@@H](O[C@H]3O[C@H](CO)[C@@H](O)[C@H](N)[C@H]3O)[C@H](N)C[C@@H]2N)[C@H](N)C[C@@H]1O` [Tobramycin] as the compound, how does the “Dispersal of already established biofilms” value (shortened to “Dispersal”) ([1]; compound at 4 μM) read?
**A.** Its value is 100% dispersal @ 4 μM.

**Q.** And the “MBC (minimal bactericidal concentration under biofilm forming conditions)” value [2]?
**A.** Its value is 0.5 µM (≈ 0.234 µg/mL).

**Q.** What about the “MBC (minimal bactericidal concentration under biofilm forming conditions)” value ([2]; listed as tobramycin) of the same compound?
**A.** The value was “bactericidal antibiofilm effect”.

**Q.** And the “MBIC (minimal biofilm inhibitory concentration)” value [3]?
**A.** The value was 0.5 µM.

**Q.** What about the “MIC (minimal inhibitory concentration)” value [4] of the same compound?
**A.** The value was 1 μg mL^–1 ^g.

**Q.** With (Ac-KKL)4(KFCxKI)2KHI [AcG2xK] as the compound, how does the “Dispersal” value ([1]; compound at 50 μM) read?
**A.** The value was 100% dispersal.

**Q.** What about the “MIC (minimal inhibitory concentration)” value [5] of the same compound?
**A.** Its value is greater than 64 µM.

**Q.** For Polymyxin B, which “Dispersal” value ([1]; compound at 10 μM) is on record?
**A.** The value was “∼70% dispersal @ 10 μM”.

**Q.** And the “MIC (minimal inhibitory concentration)” value ([4]; full medium)?
**A.** The value was 2 μg mL^–1 ^f.
